Results collected from several papers.
Each line is one published result; the experiments were not run side by side.
PIM3: Serine/threonine-protein kinase pim-3 (PIM3, Homo sapiens, UniProt Q86V86)

| SMILES | target | assay | conditions | quantity | value |
| --- | --- | --- | --- | --- | --- |
| CCOC(=O)c1ccc(OC(=O)CCCCCNC(=N)N)cc1 | Ubiquitin carboxyl-terminal hydrolase isozyme L3 (UCHL3, Homo sapiens, UniProt P15374) | enzyme activity, inhibitor | 10 µM | inhibition | 4% |
| Cc1nn(C)cc1-c1nc2c(N3CCN(Cc4ccc(Cl)cc4)CC3)c(Cl)cnc2[nH]1 | PIM3 | binding, competition with immobilised ligand | 1 µM | remaining binding | 100% |
| Nc1ncc(-c2nc(N3CCOCC3)nc(N3CCOCC3)n2)c(C(F)F)n1 | PIM3 | binding, competition with immobilised ligand | 10 µM | remaining binding | 89% |
| N#Cc1ccc(NCCNCC(=O)N2N=CCC2C#N)nc1 (centres unmarked) | Dipeptidyl peptidase 2 (Homo sapiens, UniProt Q9UHL4) | enzyme activity, inhibitor | 10 µM | inhibition | 30% |
| O=C(Nc1cccnn1)N1CCN([C@@H]2CCOc3cc(C(F)(F)F)ccc32)CC1 | 5-hydroxytryptamine receptor 1B (Htr1b, Rattus norvegicus, UniProt P28564) | cell-free assay | 20 µM | inhibition | 9% |
| COc1ncccc1-c1cnn2ccc(N3CCN(C(=O)OC(C)C)CC3)nc12 | Dual specificity testis-specific protein kinase 1 (TESK1, Homo sapiens, UniProt Q15569) | binding, competition with immobilised ligand | 1 µM | remaining binding | 93% |
| C=CC(=O)N1CCC[C@@H](n2nc(-c3ccc(Oc4ccccc4)cc3)c3c(N)ncnc32)C1 | Dual specificity tyrosine-phosphorylation-regulated kinase 1B (DYRK1B, Homo sapiens, UniProt Q9Y463) | cell-free assay | 1 µM | remaining signal | 136% |
| CCN(CC)CCCC[C@H](NC(=O)[C@H](CC(C)C)NC(=O)[C@H](C)NC(=O)[C@H](Cc1ccccc1)NC(=O)c1ccc(C(C)(C)C)cc1)C(=O)N[C@@H](CO)C(=O)OC | Bromodomain testis-specific protein, BD1 (BRDT, Homo sapiens, UniProt Q58F21) | thermal stability, DSF | 25 µM | ΔTm | -0.19 °C |
